Bioassay records as filed in PubChem.
KCNK3 inh = human KCNK3 channel inhibition, primary screen | O14649 | CHO-KCNK3 thallium flux, FluxOR fluorescence; stronger effect = lower value | B-score at 10 µM | 340,000 tested, 0.84% active | AID 602410;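 active = B-score under library mean minus 4 SD, starting fluorescence ratio at most library mean plus 5 SD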;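 note: more negative B-score means stronger inhibition of thallium flux through KCNK3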
Target sequence (O14649 whole entry, looked up): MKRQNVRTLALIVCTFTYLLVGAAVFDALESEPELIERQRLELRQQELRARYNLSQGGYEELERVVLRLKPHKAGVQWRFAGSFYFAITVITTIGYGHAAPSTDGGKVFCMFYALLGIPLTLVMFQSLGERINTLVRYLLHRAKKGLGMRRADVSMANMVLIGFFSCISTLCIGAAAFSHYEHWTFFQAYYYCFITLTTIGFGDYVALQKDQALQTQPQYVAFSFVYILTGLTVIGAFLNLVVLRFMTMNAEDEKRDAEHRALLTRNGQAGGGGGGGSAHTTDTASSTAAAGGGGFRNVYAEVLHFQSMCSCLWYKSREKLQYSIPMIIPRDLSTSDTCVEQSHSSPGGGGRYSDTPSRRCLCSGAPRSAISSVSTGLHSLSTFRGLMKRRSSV
Kir21 inh = inhibitors of mouse Kir2.1 inward-rectifier potassium channel | HEK293-Kir2.1, FluxOR thallium flux fluorescence; stronger effect = lower value | B-score at 10 µM | 310,000 tested, 0.85% active | AID 1672;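 active = fluorescence ratio B-score at or below minus 3 SD of library scores, with starting-brightness B-score within 2 SD, cut at about -4.2 in these data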;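 note: channel flux triggered by added potassium and thallium sulfate stimulus; B-score of peak minus minimum fluorescence over baseline after thallium stimulus; more negative B-score means stronger Kir2.1 block with less thallium influx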
hERG protect = compounds protecting human hERG from proarrhythmic drug block. CHO-hERG, FluxOR thallium flux, dofetilide IC70 present. Q12809. activation (rescue from dofetilide block), less the hit threshold, % at 10 µM. 310,000 tested, 0.51% active;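 active = activation above the mean of controls blocked by dofetilide plus 5 SD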;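 note: thallium influx through hERG after potassium depolarization seen as dye fluorescence rise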
KCNK9 block = blocks the human KCNK9 two-pore domain potassium channel. HEK293 KCNK9, FluxOR thallium flux fluorescence; stronger effect = lower value. AID 488922. B-score at 10 µM. 310,000 tested, 1.2% active;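 active = ratio B-score over 3 SD below the library mean, with starting fluorescence within 5 SD of its mean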;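 note: negative B-score means less thallium flux so channel inhibition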
KCNQ1 pot = human KCNQ1 channel potentiation or activation | P51787 | CHO-K1 KCNQ1, thallium flux FluxOR fluorescence; stronger effect = higher value | B-score at 10 µM | 310,000 tested, 0.35% active | AID 2648;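 active = fluorescence ratio B-score, a plate-corrected score, at least three library SD, with initial intensity B-score within 5 SD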
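Medium – assay buffer, equal DMSO in all wells · Material – CHO-K1 cell line with stable KCNQ1 potassium channel expression · Signal – kinetic FluxOR thallium fluorescence, 10-s 1-Hz baseline, 110-s post-stimulus read · Compound – single concentration per compound, DMSO matched to controls · Schedule – 37 °C overnight plating, 90-min dark dye load, 20-min compound pretreatment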
KCNQ1 block = blocks the human KCNQ1 potassium channel; P51787; CHO-K1 KCNQ1, FluxOR thallium flux fluorescence; stronger effect = higher value; B-score at 10 µM; 310,000 tested, 1.3% active;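 active = compounds whose thallium flux B-score, printed positive for inhibition, exceeds three library SD while starting fluorescence stays within three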;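 note: channel opened by potassium depolarization with thallium stimulus after 20 min compound exposure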
Active calls of the source: *; i = inactive; · = no result shown; ! = a repeat was not active. This is a sample that favours compounds with a hit; in the whole collection about 3.7% have one here.

SMILES | KCNK3 inh | Kir21 inh | hERG protect | KCNK9 block | KCNQ1 pot | KCNQ1 block
CCOc1ccc(Nc2ccc([N+](=O)[O-])c3nonc23)cc1 | i | -1.1 | -7 | i | i | 7*
CCCNC(=O)c1csc(Nc2cccc3ccccc23)n1 | i | 1.6 | -4 | -8* | i | i
CCOC(=O)/C(=C/c1ccc(OC(=O)c2ccccc2)cc1)C(C)=O | i | -9.4* | -17 | i | i | i
CCN(CC)c1ccc2cc(NC(=O)CCC(=O)O)c(=O)oc2c1 | i | -15 | -26 | i | i | 14*
CCOC(=O)C(C)Sc1nc(-c2ccccc2)nc2ccccc12 (configuration not stated) | i | 1.2 | -16 | -7.6* | i | i
Cc1cccc(N2CCN(Cc3nc(CC4CC4)no3)CC2)n1 | i | 1.6 | -10 | i | i | i
Fc1ccc(COc2ccc(Br)cc2CNCc2ccncc2)cc1 | i | -4.4* | -19 | i | i | i
CC(C)C(C)NC(=O)CSc1nc2scc(-c3ccco3)c2c(=O)n1-c1ccccc1 (configuration not stated) | i | -0.26 | -4 | -6.8* | i | i
CCc1ccc2nc(NC(=O)c3cc(C)on3)sc2c1 | i | -0.58 | 9.4* | i | 29* | i
CC(=O)Nc1ccc(C2=CC(=O)CC(C)(C)C2)cc1 | i | · | · | · | · | ·
COc1ccc(N(CC(=O)NC(C)(C)C)S(=O)(=O)c2ccccc2)cc1OC | i | 0.81 | -3 | i | i | i
Cc1cccc(-c2noc(CN(C(=O)c3ccc4c(c3)OCO4)C(C)C)n2)c1 | i | -1.8 | -6 | i | i | i
CCOc1cc(CNCc2cccs2)cc(Br)c1OCC | i | -5.6* | -9 | i | i | i
COc1ccccc1NS(=O)(=O)c1ccc2oc(SCc3ccc(F)cc3)nc2c1 | i | -0.37 | -22 | i | i | i
O=C(NCC(c1cccs1)N1CCOCC1)c1ccccc1NS(=O)(=O)c1cccc([N+](=O)[O-])c1 (configuration not stated) | i | 0.85 | -9 | i | i | i
C/C(=N/NC(=O)c1cc2ccccc2cc1O)C1C(=O)c2ccccc2C1=O | i | -1.1 | -16 | i | i | i
Cc1ccc(C(=O)N2CCN(C)CC2)cc1S(=O)(=O)N1CCCCCC1 | i | 1.3 | -11 | i | i | i
Cc1ccc(NC(=O)C(OC(=O)c2ccccc2Cl)c2ccccc2)cc1Cl (configuration not stated) | i | -1.4 | -3 | i | i | i
CC1CCCC(C)N1C(=O)CSCc1ccc(Cl)cc1 (configuration not stated) | i | -4.9* | -6 | i | i | i
Cc1noc(C)c1S(=O)(=O)NCc1cccc(Cl)c1 | -11* | · | · | · | · | ·
Cn1cnc([N+](=O)[O-])c1Sc1nc(N)nc2c1ncn2C1OC(CO)C(O)C1O (configuration not stated) | i | · | · | · | · | ·
COc1ccc(NC(=O)N(C)C[C@H]2Oc3c(NC(=O)C4CCCCC4)cccc3C(=O)N([C@H](C)CO)C[C@@H]2C)cc1 | i | · | · | · | · | ·
Cc1cnc(C(=O)OC(C(=O)c2ccccc2)c2ccccc2)cn1 (configuration not stated) | i | · | · | · | · | ·
O=C(NNC(=O)C(Cl)Cl)c1cnn(-c2ccccc2)c1C(F)(F)F | i | 1.1 | -2 | i | i | i
Cc1cc(C)c(S(=O)(=O)c2ccccc2)c(OC(=O)c2c(Cl)cccc2Cl)n1 | i | -0.21 | -7 | -7.2* | i | i
SMILES | KCNK3 inh | Kir21 inh | hERG protect | KCNK9 block | KCNQ1 pot | KCNQ1 block
COc1ccc(NC(=O)c2nc[nH]c2C(=O)N2CCN(c3ccccc3)CC2)cc1 | i | 0.02 | 5.7* | i | i | i
CC(C)(C)C(=O)/C(=C\c1ccc([N+](=O)[O-])cc1)n1cncn1 | · | -7.3* | -6 | i | i | i
COc1ccc(/C=C/C(=O)N2c3ccccc3Sc3ccc(C(F)(F)F)cc32)cc1 | i | 0.27 | -11 | -7.3* | i | i
Cc1ccccc1OCCNc1cc(N2CCCCC2)ccc1[N+](=O)[O-] | i | -0.36 | -4 | -7* | i | i
O=C1CCc2cc(S(=O)(=O)Nc3ccc(F)cc3)cc3c2N1CC3 | i | 1.4 | -6 | i | i | i
O=[N+]([O-])c1ccc(CNc2ccc(Cl)cc2)s1 | i | 0.89 | -10 | i | i | i
CCN(CC(=O)Nc1ccccc1OC)C(=O)c1cc(-c2ccccc2)nn1-c1ccccc1 | i | -0.35 | -21 | i | i | 7*
CC(=O)Nc1nnc(SCc2ccc(C(=O)Nc3ccccc3F)cc2)s1 | i | 1.1 | -10 | i | i | i
COc1cc(C=C(c2nc3ccccc3s2)c2nc3ccccc3s2)ccc1O | i | -0.38 | -14 | i | i | 6*
O=c1c2cc(Cl)ccc2nc(-c2ccccc2)n1O | i | -0.02 | 11* | i | 8* | i
Cc1cccc(OCc2cc(-c3ccccc3)no2)c1C | i | 1.8 | -9 | i | i | i
O=C(CSc1nnc(-c2ccccc2)o1)NC1CCS(=O)(=O)C1 (configuration not stated) | i | -1 | -4 | i | i | i
COC1(c2ccccc2)NC(=S)NN=C1c1ccccc1 (configuration not stated) | i | -1.1 | -9 | i | i | i
Cc1cccc(OCC(=O)NCCNC(=O)c2ccco2)c1 | i | 3.6 | -7 | i | i | i
COC(=O)[C@]1(C)N[C@H](CN(C)S(=O)(=O)c2ccc(-c3ccccc3)cc2)[C@@H]2C(=O)N(C)C(=O)[C@@H]21 | i | · | · | · | · | ·
COc1cc2c(cc1OC)C(c1cccc(OC)c1OC)CC(=O)N2 (configuration not stated) | i | -0.1 | -7 | i | i | i
O=C(Cn1c(=O)n(-c2ccccc2)c(=O)c2sccc21)N1CCCC1 | i | -3.1 | -24 | i | i | 6*
CCCCCCc1cc2cc(C(=O)Nc3ccccc3OC)c(=O)oc2cc1O | i | 2.1 | -4 | i | i | i
Cc1ccc(NC(=S)N2CCCN(Cc3ccc(F)cc3)C2)c(C)c1 | i | -3.4 | -4 | i | i | i
O=c1c2cc(Br)ccc2nc(-c2ccc(Cl)cc2)n1O | i | -1.7 | 35* | i | 104* | i
